# According to ChEMBL document CHEMBL1156681, “Synthesis, anti-bacterial, anti-asthmatic and anti-diabetic activities of novel N-substituted-2-(4-phenylethynyl-phenyl)-1H-benzimidazoles and N-substituted 2[4-(4,4-dimethyl-thiochroman-6-yl-ethynyl)-phenyl)-1H-benzimidazoles” (2008):
# Calls of active or inactive are those of the source. No cut-off for these calls is given here.
# How the values were obtained:
# [1] = target: T1, Tyrosine-protein phosphatase non-receptor type 1 (Homo sapiens) (UniProt P18031); assay: Inhibition of human recombinant PTP1B at 30 uM after 30 mins relative to control
# T1 sequence (whole entry): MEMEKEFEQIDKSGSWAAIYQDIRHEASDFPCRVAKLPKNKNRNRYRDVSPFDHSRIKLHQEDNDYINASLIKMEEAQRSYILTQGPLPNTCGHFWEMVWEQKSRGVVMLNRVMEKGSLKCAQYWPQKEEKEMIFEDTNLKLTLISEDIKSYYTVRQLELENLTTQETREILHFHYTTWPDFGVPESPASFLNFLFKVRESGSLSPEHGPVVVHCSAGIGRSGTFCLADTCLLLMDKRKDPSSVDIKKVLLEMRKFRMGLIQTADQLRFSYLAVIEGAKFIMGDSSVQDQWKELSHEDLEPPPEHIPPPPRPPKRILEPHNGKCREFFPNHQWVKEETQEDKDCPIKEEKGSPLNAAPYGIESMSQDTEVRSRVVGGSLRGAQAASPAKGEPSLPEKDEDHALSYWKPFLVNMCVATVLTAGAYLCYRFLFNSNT
# How it was run: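 In-house human recombinant PTP-1B (~35 ng) was assayed with p-nitrophenyl phosphate in 25 mM Hepes, 3 mM DTT and 1 mM EDTA, pH 7.4, with DMSO at ≤1%. Absorbance at 405 nm was monitored continuously at 30 °C for 30 min, then NaOH was added and 405 nm read again. Activity was expressed as % of control, and % inhibition as 100 minus activity.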
# [2] = test system: Staphylococcus aureus; assay: Antibacterial activity against Staphylococcus aureus at 0.1 ug/ml after 48 hrs by tube dilution method; format: functional, organism-based
# How it was run: (§1)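 Compounds dissolved in DMSO and tested by tube dilution at […]. Tubes were incubated at 37 °C for 48 h. Growth was scored against the DMSO control as poor, medium or confluent (no inhibition). MIC was taken from the dilution series. Cephalexin served as the reference antibacterial and DMSO as the solvent control.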
# [3] = test system: Staphylococcus aureus; assay: Antibacterial activity against Staphylococcus aureus at 1 ug/ml after 48 hrs by tube dilution method; format: functional, organism-based; how it was run: as §1
# [4] = test system: Staphylococcus aureus; assay: Antibacterial activity against Staphylococcus aureus at 200 ug/ml after 48 hrs by tube dilution method; format: functional, organism-based; how it was run: as §1
# [5] = test system: Staphylococcus aureus; assay: Antibacterial activity against Staphylococcus aureus at 500 ug/ml after 48 hrs by tube dilution method; format: functional, organism-based; how it was run: as §1
# [6] = test system: Staphylococcus aureus; assay: Antibacterial activity against Staphylococcus aureus after 48 hrs by tube dilution method; format: functional; how it was run: as §1
# [7] = test system: Salmonella typhimurium; assay: Antibacterial activity against Salmonella Typhimurium at 0.1 ug/ml after 48 hrs by tube dilution method; format: functional, organism-based; conditions: Salmonella enterica subsp. enterica serovar Typhimurium; how it was run: as §1
# [8] = test system: Salmonella typhimurium; assay: Antibacterial activity against Salmonella Typhimurium at 1 ug/ml after 48 hrs by tube dilution method; format: functional, organism-based; conditions: Salmonella enterica subsp. enterica serovar Typhimurium; how it was run: as §1
# [9] = test system: Salmonella typhimurium; assay: Antibacterial activity against Salmonella Typhimurium at 200 ug/ml after 48 hrs by tube dilution method; format: functional, organism-based; conditions: Salmonella enterica subsp. enterica serovar Typhimurium; how it was run: as §1
# [10] = test system: Salmonella typhimurium; assay: Antibacterial activity against Salmonella Typhimurium at 500 ug/ml after 48 hrs by tube dilution method; format: functional, organism-based; conditions: Salmonella enterica subsp. enterica serovar Typhimurium; how it was run: as §1
# [11] = test system: Salmonella typhimurium; assay: Antibacterial activity against Salmonella Typhimurium after 48 hrs by tube dilution method; format: functional, Salmonella enterica subsp. enterica serovar Typhimurium; conditions: Salmonella enterica; how it was run: as §1
# [12] = target: Phosphodiesterase 4 (Homo sapiens) (UniProt P27815+Q08499+Q07343+Q08493); assay: Inhibition of human PDE4 at 1 uM after 20 mins; format: protein assay
# [13] = target: Dipeptidyl peptidase 4 (Homo sapiens) (UniProt P27487); assay: Inhibition of human recombinant DPP4 at 0.3 uM after 30 mins relative to control
# Dipeptidyl peptidase 4 (Homo sapiens), sequence (P27487 whole entry, looked up): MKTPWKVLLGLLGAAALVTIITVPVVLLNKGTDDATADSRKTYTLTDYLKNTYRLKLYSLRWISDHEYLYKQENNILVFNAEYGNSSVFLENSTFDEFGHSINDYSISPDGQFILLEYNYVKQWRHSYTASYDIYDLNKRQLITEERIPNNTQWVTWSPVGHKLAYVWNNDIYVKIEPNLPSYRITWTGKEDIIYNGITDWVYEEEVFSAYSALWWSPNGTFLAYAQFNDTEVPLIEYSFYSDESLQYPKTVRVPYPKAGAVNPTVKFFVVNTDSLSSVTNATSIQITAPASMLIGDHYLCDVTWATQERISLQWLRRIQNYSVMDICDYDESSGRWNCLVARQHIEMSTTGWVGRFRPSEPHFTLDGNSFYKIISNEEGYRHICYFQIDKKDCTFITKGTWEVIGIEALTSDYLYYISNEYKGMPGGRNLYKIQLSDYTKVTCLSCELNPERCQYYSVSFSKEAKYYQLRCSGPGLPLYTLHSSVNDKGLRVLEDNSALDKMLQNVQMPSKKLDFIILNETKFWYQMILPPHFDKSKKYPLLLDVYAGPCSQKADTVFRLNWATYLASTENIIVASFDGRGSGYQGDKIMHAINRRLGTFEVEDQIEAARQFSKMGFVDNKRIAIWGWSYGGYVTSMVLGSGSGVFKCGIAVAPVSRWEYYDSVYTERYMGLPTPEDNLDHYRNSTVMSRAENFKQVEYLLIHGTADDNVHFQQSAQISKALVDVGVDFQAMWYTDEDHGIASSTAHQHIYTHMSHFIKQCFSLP
# How it was run: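 Recombinant human DPP-IV (10 ng) was run in 25 mM Tris pH 7.4, 140 mM NaCl, 10 mM KCl and 1% BSA with Gly-Pro-AMC substrate. Compounds in DMSO were added, and AMC release was followed kinetically at 30 °C for 30 min (ex 380 / em 460 nm). Percent inhibition was calculated against the solvent-only control.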
# [14] = test system: Salmonella typhimurium; assay: Antibacterial activity against Salmonella Typhimurium at 10 ug/ml after 48 hrs by tube dilution method; format: functional, organism-based; conditions: Salmonella enterica subsp. enterica serovar Typhimurium; how it was run: as §1
# [15] = test system: Staphylococcus aureus; assay: Antibacterial activity against Staphylococcus aureus at 10 ug/ml after 48 hrs by tube dilution method; format: functional, organism-based; how it was run: as §1
# [16] = test system: Staphylococcus aureus; assay: Antibacterial activity against Staphylococcus aureus at 100 ug/ml after 48 hrs by tube dilution method; format: functional, organism-based; how it was run: as §1
SMILES,inhibition [1],Activity [2],Activity [3],Activity [4],Activity [5],MIC [6],Activity [7],Activity [8],Activity [9],Activity [10],MIC [11],inhibition [12],inhibition [13],Activity [14],Activity [15],Activity [16]
CC1(C)CCSc2ccc(C#Cc3ccc(-c4nc5ccccc5[nH]4)cc3)cc21,2.42%,inactive,inactive,Active,Active,200 µg/mL,inactive,inactive,Active,Active,200 µg/mL,0%,0%,,,
Cc1ccc(S(=O)(=O)n2c(-c3ccc(C#Cc4ccccc4)cc3)nc3ccccc32)cc1,0%,inactive,inactive,Active,Active,200 µg/mL,inactive,inactive,Active,Active,200 µg/mL,22.6%,0%,inactive,,
CCCn1c(-c2ccc(C#Cc3ccccc3)cc2)nc2ccccc21,0%,inactive,inactive,,Active,500 µg/mL,inactive,inactive,,Active,500 µg/mL,8.91%,0%,,inactive,
Cn1c(-c2ccc(C#Cc3ccc4c(c3)C(C)(C)CCS4)cc2)nc2ccccc21,0%,inactive,inactive,Active,Active,200 µg/mL,inactive,inactive,Active,Active,200 µg/mL,18.2%,0%,,,
Cn1c(-c2ccc(C#Cc3ccccc3)cc2)nc2ccccc21,8.42%,inactive,inactive,,Active,500 µg/mL,inactive,inactive,Active,Active,200 µg/mL,22.3%,9%,inactive,inactive,
CCOC(=O)n1c(-c2ccc(C#Cc3ccccc3)cc2)nc2ccccc21,27.7%,inactive,inactive,,Active,500 µg/mL,inactive,inactive,,Active,500 µg/mL,16.5%,0%,,,
COC(=O)n1c(-c2ccc(C#Cc3ccccc3)cc2)nc2ccccc21,29%,inactive,inactive,,Active,500 µg/mL,inactive,inactive,,Active,500 µg/mL,18.2%,0%,inactive,,
CCOC(=O)n1c(-c2ccc(C#Cc3ccc4c(c3)C(C)(C)CCS4)cc2)nc2ccccc21,0%,inactive,inactive,,Active,500 µg/mL,inactive,inactive,,Active,500 µg/mL,16.9%,7%,inactive,inactive,
C(#Cc1ccc(-c2nc3ccccc3[nH]2)cc1)c1ccccc1,1.64%,inactive,inactive,Active,Active,200 µg/mL,inactive,inactive,Active,Active,200 µg/mL,3.4%,0%,inactive,inactive,
CCCCn1c(-c2ccc(C#Cc3ccccc3)cc2)nc2ccccc21,0%,inactive,inactive,,Active,500 µg/mL,inactive,inactive,,Active,500 µg/mL,19.4%,3%,,,
COC(=O)n1c(-c2ccc(C#Cc3ccc4c(c3)C(C)(C)CCS4)cc2)nc2ccccc21,0.97%,inactive,inactive,Active,Active,200 µg/mL,inactive,inactive,Active,Active,200 µg/mL,17.9%,5%,,,
CCCn1c(-c2ccc(C#Cc3ccc4c(c3)C(C)(C)CCS4)cc2)nc2ccccc21,7.38%,inactive,inactive,,Active,500 µg/mL,inactive,inactive,,Active,500 µg/mL,17.3%,0%,inactive,inactive,
CCCCOC(=O)n1c(-c2ccc(C#Cc3ccc4c(c3)C(C)(C)CCS4)cc2)nc2ccccc21,1.94%,inactive,inactive,,Active,500 µg/mL,inactive,inactive,,Active,500 µg/mL,21%,0%,,,
O=S(=O)(n1c(-c2ccc(C#Cc3ccccc3)cc2)nc2ccccc21)C(F)(F)F,0%,inactive,inactive,,Active,500 µg/mL,inactive,inactive,,Active,500 µg/mL,16.9%,0%,inactive,inactive,inactive
CCn1c(-c2ccc(C#Cc3ccc4c(c3)C(C)(C)CCS4)cc2)nc2ccccc21,0%,inactive,inactive,Active,Active,200 µg/mL,inactive,inactive,Active,Active,200 µg/mL,15.8%,0%,inactive,inactive,
CCCCn1c(-c2ccc(C#Cc3ccc4c(c3)C(C)(C)CCS4)cc2)nc2ccccc21,0.15%,inactive,,Active,Active,200 µg/mL,inactive,inactive,Active,Active,200 µg/mL,19.9%,5%,,,
CC1(C)CCSc2ccc(C#Cc3ccc(-c4nc5ccccc5n4S(=O)(=O)C(F)(F)F)cc3)cc21,0.52%,inactive,inactive,,Active,500 µg/mL,inactive,inactive,Active,Active,200 µg/mL,22.6%,9%,inactive,inactive,
